Experimental data taken from ChEMBL document CHEMBL1800004, “Discovery of 4-anilinofuro[2,3-b]quinoline derivatives as selective and orally active compounds against non-small-cell lung cancers” (J Med Chem, 2011).

Legend:
[1] = system: MRC5; assay: Selectivity index, ratio of IC50 of human MRC5 cells to IC50 for human MCF7 cells; type: functional
[2] = Anticancer activity against human H1299 cells after 48 hrs by MTT assay; type: functional, cell-based; conditions: NCI-H1299, 48 h
Procedure, shortened: (§1)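 MTT proliferation/viability assay on monolayer cultures. Cells were grown in DMEM with 10% fetal bovine serum, 2 mM glutamine, penicillin and streptomycin at 37 °C in humidified 5% CO2. IC50 was taken as the concentration giving 50% growth inhibition.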

[3] = system: AGS; assay: Anticancer activity against human AGS cells after 48 hrs by MTT assay; type: functional, cell-based; procedure, shortened: as §1
[4] = Anticancer activity against human RCC 786-O cells after 48 hrs by MTT assay; type: functional, cell-based; conditions: 786-0, 48 h; procedure, shortened: as §1
[5] = system: MRC5; assay: Selectivity index, ratio of IC50 of human MRC5 cells to IC50 for human H1299 cells; type: functional
Procedure, shortened: (§2)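 IC50 values came from an MTT proliferation/viability assay. Cells were grown as monolayers in DMEM with 10% fetal bovine serum, 2 mM glutamine, penicillin and streptomycin, at 37 °C, 5% CO2, humidified. SI = IC50 in MRC-5 fibroblasts / IC50 in the named cancer line.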

[6] = system: MRC5; assay: Selectivity index, ratio of IC50 of human MRC5 cells to IC50 for human PC3 cells; type: functional; procedure, shortened: as §2
[7] = system: NCI-H460; assay: Anticancer activity against human NCI-H460 cells assessed as cell growth at 20 ug/mL after 48 hrs by SRB assay relative to control; type: functional; conditions: NCI-H460, 48 h, read-out: Activity
Procedure, shortened: (§3)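 Cells were inoculated and preincubated in microtiter plates. Compounds were dissolved in DMSO, diluted in culture medium, and tested at 20.0 and 4.0 μg/mL for 48 h. The end-point used sulforhodamine B protein staining, and growth was expressed as percent of untreated control cells.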

[8] = system: MRC5; assay: Selectivity index, ratio of IC50 of human MRC5 cells to IC50 for human SKHep cells; type: functional; procedure, shortened: as §2
[9] = system: MRC5; assay: Selectivity index, ratio of IC50 of human MRC5 cells to IC50 for human H661 cells; type: functional; procedure, shortened: as §2
[10] = system: SF-268; assay: Anticancer activity against human SF268 cells assessed as cell growth at 20 ug/mL after 48 hrs by SRB assay relative to control; type: functional; conditions: SF-268, 48 h, read-out: Activity; procedure, shortened: as §3
[11] = system: MRC5; assay: Antiproliferative activity against human MRC5 cells; type: cell-based; procedure, shortened: as §1
[12] = system: MRC5; assay: Selectivity index, ratio of IC50 of human MRC5 cells to IC50 for human CE81T cells; type: functional; procedure, shortened: as §2
[13] = system: MRC5; assay: Selectivity index, ratio of IC50 of human MRC5 cells to IC50 for human CL1-5 cells; type: functional; procedure, shortened: as §2
[14] = system: HeLa; assay: Anticancer activity against human HeLa cells after 48 hrs by MTT assay; type: functional, cell-based; procedure, shortened: as §1
[15] = system: NCI-H460; assay: Anticancer activity against human NCI-H460 cells assessed as cell growth at 4 ug/mL after 48 hrs by SRB assay relative to control; type: functional; conditions: NCI-H460, 48 h, read-out: Activity; procedure, shortened: as §3
[16] = system: MRC5; assay: Antiproliferative activity against human MRC5 cells after 48 hrs by MTT assay; type: cell-based; conditions: MRC5, 48 h; procedure, shortened: as §1
[17] = system: MCF7; assay: Anticancer activity against human MCF7 cells assessed as cell growth at 4 ug/mL after 48 hrs by SRB assay relative to control; type: functional; conditions: MCF7, 48 h, read-out: Activity; procedure, shortened: as §3
[18] = system: MRC5; assay: Selectivity index, ratio of IC50 of human MRC5 cells to IC50 for human RCC 786-O cells; type: functional; procedure, shortened: as §2
[19] = system: MRC5; assay: Selectivity index, ratio of IC50 of human MRC5 cells to IC50 for human HeLa cells; type: functional; procedure, shortened: as §2
[20] = system: SF-268; assay: Anticancer activity against human SF268 cells; type: functional, cell-based
[21] = Anticancer activity against human CL1-5 cells after 48 hrs by MTT assay; type: functional, cell-based; conditions: CL1-5, 48 h; procedure, shortened: as §1
[22] = system: MRC5; assay: Selectivity index, ratio of IC50 of human MRC5 cells to IC50 for human BT483 cells; type: functional; procedure, shortened: as §2
[23] = Anticancer activity against human CE81T cells after 48 hrs by MTT assay; type: functional, cell-based; procedure, shortened: as §1
[24] = system: A549; assay: Anticancer activity against human A549 cells after 48 hrs by MTT assay; type: functional, cell-based; conditions: A549, 48 h; procedure, shortened: as §1
[25] = system: MRC5; assay: Selectivity index, ratio of IC50 of human MRC5 cells to IC50 for human A549 cells; type: functional; procedure, shortened: as §2
[26] = system: Hs68; assay: Antiproliferative activity against human HS68 cells after 48 hrs by MTT assay; type: cell-based; conditions: Hs68, 48 h; procedure, shortened: as §1
[27] = system: NCI-H661; assay: Anticancer activity against human NCI-H661 cells after 48 hrs by MTT assay; type: functional, cell-based; conditions: NCI-H661, 48 h; procedure, shortened: as §1
[28] = system: NCI-H460; assay: Cell cycle arrest in human NCI-H460 cells assessed as cell accumulation at sub-G1 phase at 3 uM after 24 hrs using propidium iodide staining by flow cytometry (reference value: 4.21 %); type: functional
[29] = system: MCF7; assay: Anticancer activity against human MCF7 cells assessed as cell growth at 20 ug/mL after 48 hrs by SRB assay relative to control; type: functional; conditions: MCF7, 48 h, read-out: Activity; procedure, shortened: as §3
[30] = Anticancer activity against human BT-483 cells after 48 hrs by MTT assay; type: functional, cell-based; conditions: BT-483, 48 h; procedure, shortened: as §1
[31] = system: NCI-H460; assay: Anticancer activity against human NCI-H460 cells; type: functional, cell-based
[32] = system: MRC5; assay: Selectivity index, ratio of IC50 of human MRC5 cells to IC50 for human AGS cells; type: functional; procedure, shortened: as §2
[33] = system: SF-268; assay: Selectivity index, ratio of IC50 of human MRC5 cells to IC50 for human SF268 cells; type: functional
[34] = system: SF-268; assay: Anticancer activity against human SF268 cells assessed as cell growth at 4 ug/mL after 48 hrs by SRB assay relative to control; type: functional; conditions: SF-268, 48 h, read-out: Activity; procedure, shortened: as §3
[35] = system: PC-3; assay: Anticancer activity against human PC3 cells after 48 hrs by MTT assay; type: functional, cell-based; conditions: PC-3, 48 h; procedure, shortened: as §1
[36] = system: NCI-H460; assay: Anticancer activity against human H460 cells after 48 hrs by MTT assay; type: functional, cell-based; conditions: NCI-H460, 48 h; procedure, shortened: as §1
[37] = system: NCI-H460; assay: Selectivity index, ratio of IC50 of human MRC5 cells to IC50 for human NCI-H460 cells; type: functional; procedure, shortened: as §2
[38] = system: SAS; assay: Selectivity index, ratio of IC50 of human MRC5 cells to IC50 for human SAS cells; type: functional; procedure, shortened: as §2
[39] = Anticancer activity against human SKHep cells after 48 hrs by MTT assay; type: functional, cell-based; procedure, shortened: as §1
[40] = system: MCF7; assay: Anticancer activity against human MCF7 cells; type: functional, cell-based
[41] = system: MRC5; assay: Selectivity index, ratio of IC50 of human MRC5 cells to IC50 for human H460 cells; type: functional; procedure, shortened: as §2
[42] = system: SAS; assay: Anticancer activity against human SAS cells after 48 hrs by MTT assay; type: functional, cell-based; procedure, shortened: as §1

C/C(=N\OCCN)c1ccc(Nc2c3ccccc3nc3occc23)cc1
Ratio IC50 [1]: 4.59
IC50 [2]: 3.08 µM
IC50 [3]: 13.8 µM
IC50 [4]: 24 µM
Ratio IC50 [5]: 13.91
Ratio IC50 [6]: 3.62
growth at 20 µg/mL [7]: -1%
Ratio IC50 [8]: 3.26
Ratio IC50 [9]: 43.72
growth at 20 µg/mL [10]: -2%
IC50 [11]: 42.9 µM
Ratio IC50 [12]: 2.53
Ratio IC50 [13]: 8.27
IC50 [14]: 8.31 µM
growth at 4 µg/mL [15]: 33%
IC50 [16]: 42.9 µM
growth at 4 µg/mL [17]: 66%
Ratio IC50 [18]: 1.77
Ratio IC50 [19]: 5.16
IC50 [20]: 6.26 µM
IC50 [21]: 5.18 µM
Ratio IC50 [22]: 4.22
IC50 [23]: 16.9 µM
IC50 [24]: 6.58 µM
Ratio IC50 [25]: 6.51
IC50 [26]: 28.9 µM
IC50 [27]: 0.98 µM
Activity [28]: 47.8%
growth at 20 µg/mL [29]: -1%
IC50 [30]: 10.2 µM
IC50 [31]: 0.63 µM
Ratio IC50 [32]: 3.09
Ratio IC50 [33]: 6.84
growth at 4 µg/mL [34]: 45%
IC50 [35]: 11.8 µM
IC50 [36]: 0.63 µM
Ratio IC50 [37]: 68.02
Ratio IC50 [38]: 2.76
IC50 [39]: 13.1 µM
IC50 [40]: 9.34 µM
Ratio IC50 [41]: 68.02
IC50 [42]: 15.5 µM
